Experimental findings from ChEMBL document CHEMBL4251739, “Rhodanine as a Potent Scaffold for the Development of Broad-Spectrum Metallo-β-lactamase Inhibitors” (ACS Med Chem Lett, 2018) are described below.

In general, IC50 refers to the midpoint of a concentration-inhibition curve. Low values mean greater potency, high ones weaker potency. The term inhibition denotes the share of the control response that was lost under treatment.

Series [1] deals with Bacteria. Description: Inhibition of bacterial L1 expressed in Escherichia coli DH10B assessed as potentiation of cefazolin-induced antibacterial activity by measuring cefazolin MIC at 128 ug/ml after 16 hrs by broth micro-dilution method (reference value: 32 ug/ml). In short, it runs like this:
(§1)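 Dose-dependent cefazolin MIC assay against E. coli DH10B expressing L1 from a pBCSK plasmid, with varied inhibitor doses up to 256 µg/mL. Fold decrease in MIC was taken relative to cefazolin alone. Medium pH was monitored during the assay.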

The test system of series [2] is Bacteria. Kind of series: Inhibition of bacterial NDM1 expressed in Escherichia coli DH10B assessed as potentiation of cefazolin-induced antibacterial activity by measuring cefazolin MIC at 32 ug/ml after 16 hrs by broth micro-dilution method (reference value: 8 ug/ml). Background: Broth dilution looks for growth in wells or tubes with falling amounts of substance.

Series [3] has as its system Bacteria. Kind of series: Inhibition of bacterial L1 expressed in Escherichia coli DH10B assessed as potentiation of cefazolin-induced antibacterial activity by measuring cefazolin MIC at 16 ug/ml after 16 hrs by broth micro-dilution method (reference value: 32 ug/ml). In short, it runs like this:
as §1

A short description of series [4]: Inhibition of bacterial L1 expressed in Escherichia coli BL21(DE3) using cefazolin as substrate by spectrometric method. Set-up: species or system Bacteria. In short, it runs like this: (§2)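 Purified enzymes, overexpressed and purified by earlier methods, assayed under steady-state conditions by UV spectrometry in 50 mM Tris, pH 7.0. Substrate for NDM-1, VIM-2 and L1 was cefazolin (50 µM), read at 262 nm. Substrate for ImiS was imipenem (60 µM), read at 300 nm. Inhibitor varied 0–50 µM; IC50 is the concentration giving 50% loss of activity.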

Series [5] in a line: Inhibition of bacterial VIM2 expressed in Escherichia coli BL21(DE3) using cefazolin as substrate by spectrometric method. Set-up: species or system Bacteria. In short, it runs like this:
as §2

The test system of series [6] is Escherichia coli. Kind of series: Toxicity against Escherichia coli DH10B up to 256 ug/ml after 16 hrs by broth micro-dilution method. Type of series: organism-based, K-12 substr. DH10B. As to conditions: in vivo. In outline:
(§3)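 Compounds alone, at the same doses used in the MIC potentiation assays, tested for antibacterial effect against E. coli with and without MβL expression.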

In series [7] the test system is Bacteria. Description: Inhibition of bacterial ImiS expressed in Escherichia coli DH10B assessed as potentiation of imipenem-induced antibacterial activity by measuring imipenem MIC at 32 ug/ml after 16 hrs by broth micro-dilution method (reference value: 2 ug/ml).
Series [8] in a line: Inhibition of bacterial NDM1 expressed in Escherichia coli BL21(DE3) using cefazolin as substrate by spectrometric method. Details: species or system Bacteria. In outline: as §2
The subject of series [9] is Escherichia coli. Kind of series: Toxicity against Escherichia coli DH10B expressing bacterial L1 up to 256 ug/ml after 16 hrs by broth micro-dilution method. As to conditions: in vivo. Type of series: organism-based, K-12 substr. DH10B. In outline:
as §3

For series [10], the system named is Bacteria. Kind of series: Inhibition of bacterial NDM1 expressed in Escherichia coli DH10B assessed as potentiation of cefazolin-induced antibacterial activity by measuring fold reduction in cefazolin MIC at 32 ug/ml after 16 hrs by broth micro-dilution method relative to cefazolin alone.
Series [11] has as its system Bacteria. Kind of series: Inhibition of bacterial L1 expressed in Escherichia coli DH10B assessed as potentiation of cefazolin-induced antibacterial activity by measuring cefazolin MIC at 32 ug/ml after 16 hrs by broth micro-dilution method (reference value: 32 ug/ml). In outline:
as §1

Series [12] relates to Bacteria. Kind of series: Inhibition of bacterial L1 expressed in Escherichia coli DH10B assessed as potentiation of cefazolin-induced antibacterial activity by measuring cefazolin MIC at 64 ug/ml after 16 hrs by broth micro-dilution method (reference value: 32 ug/ml). In short, it runs like this:
as §1

Series [13] concerns Bacteria. Kind of series: Inhibition of bacterial VIM2 expressed in Escherichia coli DH10B assessed as potentiation of cefazolin-induced antibacterial activity by measuring fold reduction in cefazolin MIC at 32 ug/ml after 16 hrs by broth micro-dilution method relative to cefazolin alone.
The test system of series [14] is Bacteria. Description: Inhibition of bacterial L1 expressed in Escherichia coli DH10B assessed as potentiation of cefazolin-induced antibacterial activity by measuring fold reduction in cefazolin MIC at 32 ug/ml after 16 hrs by broth micro-dilution method relative to cefazolin alone. In short, it runs like this:
as §1

In series [15] the test system is Bacteria. Kind of series: Inhibition of bacterial L1 expressed in Escherichia coli DH10B assessed as potentiation of cefazolin-induced antibacterial activity by measuring decrease in cefazolin MIC after 16 hrs by broth micro-dilution method. In short, it runs like this:
as §1

Series [16] concerns Bacteria. Kind of series: Inhibition of bacterial L1 expressed in Escherichia coli DH10B assessed as potentiation of cefazolin-induced antibacterial activity by measuring fold reduction in cefazolin MIC at 256 ug/ml after 16 hrs by broth micro-dilution method relative to cefazolin alone. In outline:
as §1

The subject of series [17] is Bacteria. Kind of series: Inhibition of bacterial VIM2 expressed in Escherichia coli DH10B assessed as potentiation of cefazolin-induced antibacterial activity by measuring cefazolin MIC at 32 ug/ml after 16 hrs by broth micro-dilution method (reference value: 512 ug/ml).
For series [18], the system named is Bacteria. Description: Inhibition of bacterial L1 expressed in Escherichia coli DH10B assessed as potentiation of cefazolin-induced antibacterial activity by measuring cefazolin MIC at 256 ug/ml after 16 hrs by broth micro-dilution method (reference value: 32 ug/ml). In short, it runs like this:
as §1

The nature of series [19]: Inhibition of bacterial ImiS expressed in Escherichia coli BL21(DE3) using imipenem as substrate by spectrometric method. Set-up: species or system Bacteria. In short, it runs like this: as §2
Series [20] can be described thus: Cytotoxicity against mouse L929 cells assessed as cell viability up to 200 uM after 48 hrs by CCK8 assay relative to control. As to conditions: read-out: Activity. In kind it is cell-based. In outline: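 Mouse fibroblast L929 cells exposed to inhibitors at 12.5, 25, 50, 100, 200 and 400 µM working concentrations; percentage of cells maintaining viability measured.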
(In general: Tetrazolium assays rely on reduction of a dye to a coloured formazan, in cell work by metabolically active cells.)

The subject of series [21] is Bacteria. Description: Inhibition of bacterial VIM2 expressed in Escherichia coli BL21(DE3) at 50 uM using cefazolin as substrate by spectrometric method relative to control.
Series [22] is described as follows: Stability of the compound in pH 7 Tris buffer at 50 uM after 24 hrs by UV-Vis spectra analysis. Type of series: physicochemical. The conditions noted are these: pH 7, 24 h. In outline:
(§4)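 Compound at 50 µM held in MES (pH 5.5, 6.0, 6.5), in Tris (pH 7.0–8.5), or in Tris pH 7.0 containing L1. Absorbance change at 401 nm followed over 24 h.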

Series [23] is described as follows: Stability of the compound in pH 6 to 6.5 MES buffer at 50 uM after 24 hrs by UV-Vis spectra analysis. Type of series: physicochemical. The conditions noted are these: pH 6, 24 h. In outline:
as §4

A short description of series [24]: Stability of the compound in pH 7 Tris buffer at 50 uM after 24 hrs in presence of bacterial L1 by UV-Vis spectra analysis. In kind it is ADME. As to conditions: pH 7, 24 h. In outline:
as §4

Series [25] has as its system Bacteria. Description: Inhibition of bacterial NDM1 expressed in Escherichia coli BL21(DE3) at 20 uM using cefazolin as substrate by spectrometric method relative to control.
The subject of series [26] is Bacteria. Description: Inhibition of bacterial ImiS expressed in Escherichia coli BL21(DE3) at 40 uM using imipenem as substrate by spectrometric method relative to control.
The test system of series [27] is Bacteria. Kind of series: Inhibition of bacterial VIM2 expressed in Escherichia coli BL21(DE3) at 4 uM using cefazolin as substrate by spectrometric method relative to control.
Series [28] has as its system Bacteria. Description: Inhibition of bacterial L1 expressed in Escherichia coli BL21(DE3) at 0.8 uM using cefazolin as substrate by spectrometric method relative to control.

Regarding `O=C(O)c1ccc(N2C(=O)/C(=C/c3ccc([N+](=O)[O-])cc3[N+](=O)[O-])SC2=S)cc1`, the MIC stood at 2 mg/L in the series on Bacteria [1]; 1 mg/L in the series with Bacteria [2]; 8 mg/L in the series on Bacteria [3]; 1 mg/L with Bacteria [7]; 4 mg/L with Bacteria [11]; 2 mg/L in the series on Bacteria [12]. In addition, the MIC in the series with Bacteria [17] came to 128 mg/L; in the series with Bacteria [18], 1 mg/L. For the same molecule, the IC50 is 0.02 µM in series [4], 3.9 µM in [5], 6.7 µM in series [8] and 15.9 µM in series [19]. Also, the Activity result in the series with Escherichia coli [6] and with Escherichia coli [9] was “Non-Toxic” throughout. Moreover, the fold change (FC) in the series with Bacteria [10] was 4 to 8; in the series with Bacteria [13], 4; in the series on Bacteria [14], 8; with Bacteria [16], 32. Also, the inhibition result in the series with Bacteria [15] was “Dose-dependent effect”. The viability at 48 h in series [20] is more than 80%.

Consider `COc1ccc(/C=C2\SC(=S)N(c3ccc(C(=O)O)cc3)C2=O)cc1`, for which the MIC in the series on Bacteria [2] is 2 mg/L; with Bacteria [7], 0.5 mg/L; in the series on Bacteria [11], 4 mg/L; in the series with Bacteria [17], more than 512 mg/L. Also, the inhibition in the series on Bacteria [21] is less than 50%. Moreover, the Stability entry in series [22], in [23] and in [24] was “Stable” in each case. Besides, the half-inhibitory concentration (IC50) in [4] turned out to be 0.31 µM; in series [8], 12 µM; in series [19], 15 µM. The fold change (FC) in the series with Bacteria [10] is 4 to 8; with Bacteria [14] it was 8.

Take `O=C(O)c1ccc(N2C(=O)/C(=C/c3ccccc3[N+](=O)[O-])SC2=S)cc1`: the MIC with Bacteria [1] is 2 mg/L; in the series on Bacteria [2] it was 4 mg/L; in the series on Bacteria [3] it was 16 mg/L; in the series with Bacteria [7], 1 mg/L; in the series on Bacteria [11], 4 mg/L; with Bacteria [12], 4 mg/L. In addition, the MIC came to 128 mg/L with Bacteria [17] and 2 mg/L in the series on Bacteria [18]. The inhibition with Bacteria [25] is more than 95%; with Bacteria [26], more than 95%; in the series with Bacteria [27], more than 95%; with Bacteria [28], more than 95%; in the series with Bacteria [15] it was “Dose-dependent effect”. For the same molecule, the IC50 in series [4] is 0.05 µM; in [5] it was 0.19 µM; in [8], 1.31 µM; in [19], 3 µM. For the same molecule, the Activity entry in the series on Escherichia coli [6] and with Escherichia coli [9] was “Non-Toxic” each time. Besides, the fold change (FC) was determined as 4 in the series with Bacteria [13], 8 with Bacteria [14] and 16 in the series with Bacteria [16]. In series [20], the viability at 48 h was determined as 80%.
